hiPSC survival: enhancers of single-cell hiPSC survival, primary screen, ATPlite luminescence. 100% = ROCK inhibitor wells, 0% = DMSO. 360,000 compounds, 0.044% hits. survival enhancement, % at 20 µM; in the data active = survival enhancement above about 18%;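 note: cells exposed to compounds for 16 hours before the ATP read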
Cardio protect: cardioprotection against H2O2-induced cell death, primary screen, uHTS, H9c2 cells, ATPLite luminescence; H9c2 cardiomyocytes, H2O2 injury protection, 2 h; protection from H2O2 cell death, % at 20 µM; 360,000 compounds, 0.63% hits; AID 588492, 2011;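 active = compounds giving at least 50% protection of heart cells from peroxide-induced death in the single-dose screen, raw or plate-pattern-corrected value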;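 note: 0% = DMSO wells with peroxide and 100% = DMSO wells without peroxide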
CRFBP-R2 block: antagonists of CRF-BP/CRF-R2 complex, primary screen, cell-based, HEK293, calcium dye fluorescence, uHTS. CRF-induced calcium fluorescence. inhibition, % at 11.8 µM. 350,000 compounds, 0.59% hits. AID 588475, 2011;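 active = inhibition of the ligand-induced calcium signal above about 50% at the single tested concentration, limit read from the data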
MIN6 prolif: inducers of MIN6 beta-cell proliferation, primary screen, ATP luminescence, uHTS; MIN6 cells proliferation, ATPlite luminescence, 48 h; cells starved in 0.2% serum; 100% = growth in 10% serum; proliferation, % at 10 µM; 330,000 compounds, 0.29% hits;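 active = compounds whose signal lies at least 3.5 SD above the mean of all wells on their plate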;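 note: 0% = DMSO-treated cells in low-serum medium and 100% = 10% serum control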
CRFR2-BP ag: agonists of CRF-BP/CRF-R2 complex, primary screen, cell-based, HEK293, calcium dye fluorescence, uHTS; activation, % at 13.2 µM; CRF-binding protein / CRF receptor 2 complex (human); calcium dye fluorescence (FLIPR); percent of saturating CRF peptide response; 350,000 compounds, 0.46% hits; AID 588473, 2011;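 active = activation of at least 50%, plus an integration ratio under a set limit after plate pattern correction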;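 note: plate controls were neutral control wells without compound for no effect and CRF at EC100 for full effect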
UCH37 DUB inh: inhibitors of human UCH37 deubiquitinase, primary screen, biochemical, Ub-AMC cleavage, fluorescence. AID 588478, 2011. Ubiquitin carboxyl-terminal hydrolase isozyme L5 (Homo sapiens), Q9Y5K5. 330,000 compounds, 0.33% hits. purified proteasome/UCH37. inhibition, % (no concentration beside the values);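 active = mean inhibition over replicate wells above about 20%, limit read from the data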;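 note: 0% = compound-free wells with enzyme and 100% = wells lacking proteasome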
Target sequence (Q9Y5K5 whole entry, looked up): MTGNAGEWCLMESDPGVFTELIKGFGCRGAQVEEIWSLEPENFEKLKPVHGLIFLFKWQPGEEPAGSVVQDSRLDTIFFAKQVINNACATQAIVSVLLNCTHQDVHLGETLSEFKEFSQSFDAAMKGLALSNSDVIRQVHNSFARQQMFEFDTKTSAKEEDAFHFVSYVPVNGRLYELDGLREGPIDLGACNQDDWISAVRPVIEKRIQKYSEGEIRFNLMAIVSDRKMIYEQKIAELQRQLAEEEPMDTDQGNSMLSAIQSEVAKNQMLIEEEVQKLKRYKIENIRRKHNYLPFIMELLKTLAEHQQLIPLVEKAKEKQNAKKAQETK
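system = Proteasome-associated human UCH37 deubiquitinase | amount = 0.15 nM proteasome as dispensed | medium = pH 7.4 Tris-HCl (50 mM) with ovalbumin, ATP-MgCl2, DTT | incubation = 30 min preincubation with enzyme, 25 min cleavage at room temperature | detection = AMC fluorescence 355/460 nm | read-out basis = percent inhibition | controls = no-proteasome and no-compound wells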
* = called active by the depositor; . = no result shown. An excerpt weighted towards active compounds, which were near 2.1% of everything screened.

SMILES | hiPSC survival | Cardio protect | CRFBP-R2 block | MIN6 prolif | CRFR2-BP ag | UCH37 DUB inh
CN(C(=O)c1ccc(S(=O)(=O)NC2CCCC2)cc1)C1CCCCC1 | 9 | -2 | -75 | 1 | 51* | 2
CC[n+]1c(/C=C(\C)OC)sc2ccccc21 | 4 | -10 | -44 | -1 | -1 | 19
CC(C)(C)[C@@H]1CCC(=O)N(CC[C@H](N=[N+]=[N-])c2ccccc2)CC1 | -1 | -4 | 2 | -6 | -3 | 28*
COc1cc(/C=C2\S/C(=N/S(=O)(=O)c3ccccc3)NC2=O)c([N+](=O)[O-])cc1OC | -3 | 18 | 21 | -1 | 3 | 23*
Cc1ccc(C)c(-n2c3nc(=O)[nH]c(=O)c-3cc3cc([N+](=O)[O-])ccc32)c1 | -4 | 0 | -130 | . | 61* | 2
COc1ccc(C=NNC(=O)C(=O)N2CCCC2)cc1 | . | . | . | . | . | 3
CCOc1ccc(C2C(C#N)=C(N)N3C(=C2C#N)Sc2ccccc23)cc1 (stereo unspecified) | 0 | 2 | -116 | -4 | 93* | -18
COc1ccc(OC)c(/C=N/NC(=O)c2cc3c(OC)cc(OC)cc3[nH]2)c1 | 0 | 51* | -42 | -1 | -4 | .
CC(=NNc1ccc(Cl)c(C(=O)O)c1)c1ccccn1 | . | . | . | . | . | 9
COc1ccccc1Nc1nc(-c2c(C)[nH]c3ccccc23)cs1 | -2 | -12 | 15 | . | -2 | -97
O=C1S/C(=C\c2ccc(O)c([N+](=O)[O-])c2)C(=O)N1c1ccccc1Cl | 0 | -23 | 55* | -6 | 1 | .
C(=NNc1nncc2ccccc12)c1ccccc1 | . | . | . | . | . | -3
CNc1ncc(C(=O)c2ccc(F)cc2)s1 | -2 | -1 | 18 | 10* | 0 | 12
O=C(c1cc(-c2ccncc2)nc2ccc(Br)cc12)N1CCN(Cc2ccc3c(c2)OCO3)CC1 | 0 | 66* | -13 | -3 | 1 | 3
Cc1cccc(C(=O)ON=C2CCCc3ccccc32)c1 | . | . | . | . | . | 3
Cc1ccccc1Cn1nc(C)c(NC(=O)c2cc(-c3cccs3)on2)c1C | -2 | -7 | 57* | -5 | 2 | -1
Cc1onc(-c2c(Cl)cccc2Cl)c1C(=O)NN=C(N)COc1ccc(Cl)cc1 | . | . | . | . | . | 1
COc1cc(-c2cc(C(=O)N(C)Cc3ccccc3)c3ccccc3n2)cc(OC)c1OC | 0 | 35 | 9 | -2 | -2 | -111
Cc1ccc(-c2[nH]c3cc(C(N)=O)ccc3c(=O)c2O)cc1 | 1 | 63* | 3 | -2 | 10 | .
CC(C)(C)c1ccc(C=NNC(=O)C(=O)NCCCN2CCOCC2)cc1 | . | . | . | . | . | 2
CNc1ccc2c3c(cccc13)C(=O)N(C)C2=O | 2 | 13 | -118 | 2 | 170* | .
COc1ccccc1N1CCN(C2CCCN(C(=O)c3cc(C4CC4)on3)C2)CC1 (stereo unspecified) | 0 | -3 | 51* | -4 | -3 | 1
N#Cc1ccc(S(=O)(=O)N2CCN(C(=O)[C@@H]3CCCN3C(=O)c3cccs3)CC2)cc1 | 0 | 2 | 79* | -2 | 0 | 1
CC(C(=O)NC1CCCC1)N(C(=O)Cn1nnc(-c2ccc(F)cc2)n1)c1ccccc1F (stereo unspecified) | 0 | 64* | 7 | 1 | -1 | 2
Cc1ccc(S(=O)(=O)NN=Cc2ccc3nccnc3c2)cc1 | . | . | . | . | . | 10
SMILES | hiPSC survival | Cardio protect | CRFBP-R2 block | MIN6 prolif | CRFR2-BP ag | UCH37 DUB inh
COc1ccc(C=Nn2c(COc3ccccc3)n[nH]c2=S)cc1OC | . | . | . | . | . | 6
O=C(O)c1ccc(-c2nc(-c3ccc(Cl)cc3Cl)cs2)cc1 | 1 | -4 | 67* | -3 | -2 | -7
CCOC(=O)c1cn2nc(-c3ccc(OCC)cc3)cc2nc1C1CCN(C(=O)OC(C)(C)C)CC1 | 0 | -4 | -25 | -5 | -1 | -229
O=[N+]([O-])c1ccc(C=NN/C(=N/c2ccccn2)c2ccccn2)cc1 | . | . | . | . | . | 10
Cc1cccc(C)c1NC(=S)NN=Cc1ccccc1C(=O)O | . | . | . | . | . | 1
Cc1sc2nc[nH]c(=S)c2c1-c1ccccc1 | -1 | 66* | -8 | -7 | -6 | 2
C=CCNC1=C(Cl)C(=O)c2ccccc2C1=O | 0 | -12 | 15 | 0 | -2 | 15
